Measured values reported in ChEMBL document CHEMBL2176883, “Aminopiperidine sulfonamide Cav2.2 channel inhibitors for the treatment of chronic pain” (J Med Chem, 2012).

What was measured:
Rattus norvegicus [1] = assay: Antinociceptive activity in rat assessed as reversal of complete Freund's adjuvant-induced pain at 30 mg/kg, po after 3 hrs; format: functional
In short: (§1)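 In the rat CFA inflammatory pain model, compound was given orally at 30 mg/kg and allodynia was read at 1 and 3 h postdose. Average % reversal = (postdose − predose)/(preinjury − predose) for each rat, n = 6. Plasma exposure at 3 h was measured in satellite rats (n = 2).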

Rattus norvegicus [2] = assay: Analgesic activity in rat SNL neuropathic pain model assessed as reversal of mechanical allodynia at 30 mg/kg, po after 1 hr; format: functional
[3] = target: T1, Nuclear receptor subfamily 1 group I member 2 (Homo sapiens, UniProt O75469); assay: Activation of PXR
T1 sequence (O75469 whole entry): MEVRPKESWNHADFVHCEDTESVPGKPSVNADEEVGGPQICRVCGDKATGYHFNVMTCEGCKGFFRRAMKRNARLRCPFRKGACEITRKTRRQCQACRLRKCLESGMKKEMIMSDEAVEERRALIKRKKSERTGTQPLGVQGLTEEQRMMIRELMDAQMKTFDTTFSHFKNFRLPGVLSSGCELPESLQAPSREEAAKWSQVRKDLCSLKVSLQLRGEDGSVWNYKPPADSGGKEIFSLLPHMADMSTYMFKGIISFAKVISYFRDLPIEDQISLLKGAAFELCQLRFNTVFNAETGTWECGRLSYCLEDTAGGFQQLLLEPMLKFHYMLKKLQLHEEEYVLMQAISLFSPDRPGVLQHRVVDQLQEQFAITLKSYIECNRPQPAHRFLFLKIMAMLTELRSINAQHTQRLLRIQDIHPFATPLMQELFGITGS
In short: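 PXR activation read as EC50, with maximal activation given as % at 10 μM.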

Canis familiaris [4] = assay: Cardiotoxicity in vagotomized dog assessed as QRS interval at 1 to 10 mg/kg, iv up to 90 mins; format: toxicity, organism-based, Canis lupus familiaris; parameters: dose 1-10 mg/kg, route intravenous; details: in vivo, 1.5 h
In short: (§2)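 Anesthetized, vagotomized dogs received an intravenous infusion in sequential rising cumulative doses of 1, 3 and 10 mg/kg. MAP, HR, QRS, PR and QTc were monitored, with plasma exposure sampled at the indicated time points (n = 3).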

Cytochrome P450 3A4 = Cytochrome P450 3A4 (Homo sapiens, UniProt P08684); assay: Inhibition of CYP3A4; format: ADME
Sequence of Cytochrome P450 3A4 (P08684 whole entry): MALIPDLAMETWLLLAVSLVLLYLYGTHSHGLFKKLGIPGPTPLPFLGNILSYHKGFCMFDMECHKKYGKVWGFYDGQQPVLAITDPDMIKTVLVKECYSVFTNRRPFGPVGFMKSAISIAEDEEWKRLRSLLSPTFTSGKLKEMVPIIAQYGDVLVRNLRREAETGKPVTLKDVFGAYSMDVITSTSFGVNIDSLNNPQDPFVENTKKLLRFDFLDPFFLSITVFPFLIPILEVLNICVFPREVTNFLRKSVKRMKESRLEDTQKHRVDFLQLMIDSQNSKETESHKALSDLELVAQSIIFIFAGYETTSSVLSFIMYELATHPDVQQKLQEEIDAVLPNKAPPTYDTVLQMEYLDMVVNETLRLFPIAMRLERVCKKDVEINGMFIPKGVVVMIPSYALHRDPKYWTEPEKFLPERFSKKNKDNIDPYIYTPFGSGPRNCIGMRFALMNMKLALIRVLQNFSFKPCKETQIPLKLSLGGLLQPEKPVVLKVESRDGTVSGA

[5] = Plasma concentration in rat complete Freund's adjuvant-induced pain model at 30 mg/kg, po after 3 hrs; format: ADME, organism-based; parameters: dose 30 mg/kg, route oral
In short: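 Satellite rats in CFA inflammatory pain study, 30 mg/kg po; plasma exposure (μM) at 3 h, n = 2, standard deviation.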

[6] = Drug level rat brain at 100 mg/kg, po after 3 hrs; format: ADME, organism-based; parameters: dose 100 mg/kg, route oral; details: read-out: Drug uptake
In short: (§3)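 Rats were dosed orally at 100 mg/kg, motor coordination was tested on a rota-rod 3 h later, and plasma and brain exposure were then measured.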

hERG = hERG (Homo sapiens, UniProt Q12809); assay: Displacement of [35S]-MK-0499 from human ERG at 1 uM; details: probe [35S]-MK-0499
Sequence of hERG (Q12809 whole entry): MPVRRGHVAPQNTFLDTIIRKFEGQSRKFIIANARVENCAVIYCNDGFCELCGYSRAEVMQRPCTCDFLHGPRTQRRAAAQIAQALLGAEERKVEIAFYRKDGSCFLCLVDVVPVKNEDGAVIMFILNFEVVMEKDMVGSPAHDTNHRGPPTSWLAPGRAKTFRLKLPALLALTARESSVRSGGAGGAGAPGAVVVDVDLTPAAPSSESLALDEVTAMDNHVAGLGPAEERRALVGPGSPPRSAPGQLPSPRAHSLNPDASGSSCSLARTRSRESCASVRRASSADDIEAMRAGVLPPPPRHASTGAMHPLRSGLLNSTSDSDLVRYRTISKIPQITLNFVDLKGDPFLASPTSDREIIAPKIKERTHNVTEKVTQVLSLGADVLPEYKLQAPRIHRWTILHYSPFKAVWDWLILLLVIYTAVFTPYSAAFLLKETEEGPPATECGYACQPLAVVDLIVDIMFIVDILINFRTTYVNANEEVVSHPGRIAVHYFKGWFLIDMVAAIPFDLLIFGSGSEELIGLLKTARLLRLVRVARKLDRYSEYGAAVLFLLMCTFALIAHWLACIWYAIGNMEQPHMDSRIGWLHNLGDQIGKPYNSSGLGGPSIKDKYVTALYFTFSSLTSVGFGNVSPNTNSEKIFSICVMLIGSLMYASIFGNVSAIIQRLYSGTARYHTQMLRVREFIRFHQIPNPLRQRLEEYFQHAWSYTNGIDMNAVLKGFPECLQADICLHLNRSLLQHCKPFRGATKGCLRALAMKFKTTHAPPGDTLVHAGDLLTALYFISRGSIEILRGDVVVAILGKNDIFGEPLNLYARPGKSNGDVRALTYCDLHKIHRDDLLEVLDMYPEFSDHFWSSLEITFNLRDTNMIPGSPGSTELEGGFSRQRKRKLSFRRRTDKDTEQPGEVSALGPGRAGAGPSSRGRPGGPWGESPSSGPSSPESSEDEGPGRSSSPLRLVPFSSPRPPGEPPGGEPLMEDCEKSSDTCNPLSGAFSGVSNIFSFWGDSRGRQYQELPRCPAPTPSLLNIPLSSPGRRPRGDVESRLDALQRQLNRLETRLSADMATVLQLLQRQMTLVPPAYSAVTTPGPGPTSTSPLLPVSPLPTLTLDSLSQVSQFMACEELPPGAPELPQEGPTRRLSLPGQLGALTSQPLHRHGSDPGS
In short: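 hERG binding was measured as displacement of 35S-labeled MK-0499 at single test concentrations.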

Rattus norvegicus [7] = assay: Neurotoxicity in rat assessed as motor coordination at 100 mg/kg, po after 3 hrs; format: toxicity, organism-based; parameters: dose 100 mg/kg, route oral; details: in vivo; in short: as §3
[8] = Half life in rat at 3 mg/kg, po and 1 mg/kg, iv; format: ADME, organism-based; details: in vivo
In short: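 Rat pharmacokinetics from iv and po arms: 0.6 mg/kg iv with 1.8 mg/kg po, or 1 mg/kg iv with 3 mg/kg po. AUC was normalized to po dose (μM·h·kg/mg). Clearance (mL/min/kg) and half-life come from the iv arm, and F% is oral bioavailability.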

[9] = Plasma concentration rat at 100 mg/kg, po after 3 hrs; format: ADME, organism-based; parameters: dose 100 mg/kg, route oral
In short: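 Rat rota-rod motor coordination study; single 100 mg/kg oral dose; plasma and brain exposure determined 3 h postdose.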

[10] = Drug metabolism in Sprague-Dawley rat assessed as parent compound level in blood at 10 mg/kg, po after 8 hrs; format: ADME, organism-based; parameters: dose 10 mg/kg, route oral; details: read-out: Drug metabolism
In short: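 Male Sprague-Dawley rats were given a 10 mg/kg oral dose. Parent and metabolite concentrations were measured in whole blood and brain over time, including 8 h postdose.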

Rattus norvegicus [11] = assay: Analgesic activity in rat SNL neuropathic pain model assessed as reversal of mechanical allodynia at 10 mg/kg, po after 1 hr; format: functional
Rattus norvegicus [12] = assay: Analgesic activity in po dosed rat SNL neuropathic pain model assessed as reversal of mechanical allodynia after 1 to 24 hrs; format: functional, organism-based
[13] = Plasma concentration in vagotomized dog at 10 mg/kg, iv after 90 mins; format: ADME, organism-based, Canis lupus familiaris; parameters: dose 10 mg/kg, route intravenous
In short: (§4)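 Anesthetized, vagotomized dogs; intravenous infusion in sequential rising doses of 1, 3 and 10 mg/kg (cumulative); plasma exposure sampled at indicated time points, n = 3.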

[14] = Fraction unbound in human plasma; format: ADME, cell-free
[15] = Plasma concentration in vagotomized dog at 3 mg/kg, iv after 60 mins; format: ADME, organism-based, Canis lupus familiaris; parameters: dose 3 mg/kg, route intravenous; in short: as §4
Rattus norvegicus [16] = assay: Antinociceptive activity in rat assessed as reversal of complete Freund's adjuvant-induced pain at 30 mg/kg, po after 1 hr; format: functional; in short: as §1
[17] = target: Voltage-dependent N-type calcium channel subunit alpha-1B (Homo sapiens, UniProt Q00975); assay: Inhibition of human Cav2.2 expressed CBK cells assessed as inhibition of channel current at 10 uM at holding membrane potential -90 mV by conventional patch clamp electrophysiology assay
Sequence of Voltage-dependent N-type calcium channel subunit alpha-1B (Q00975 whole entry, looked up): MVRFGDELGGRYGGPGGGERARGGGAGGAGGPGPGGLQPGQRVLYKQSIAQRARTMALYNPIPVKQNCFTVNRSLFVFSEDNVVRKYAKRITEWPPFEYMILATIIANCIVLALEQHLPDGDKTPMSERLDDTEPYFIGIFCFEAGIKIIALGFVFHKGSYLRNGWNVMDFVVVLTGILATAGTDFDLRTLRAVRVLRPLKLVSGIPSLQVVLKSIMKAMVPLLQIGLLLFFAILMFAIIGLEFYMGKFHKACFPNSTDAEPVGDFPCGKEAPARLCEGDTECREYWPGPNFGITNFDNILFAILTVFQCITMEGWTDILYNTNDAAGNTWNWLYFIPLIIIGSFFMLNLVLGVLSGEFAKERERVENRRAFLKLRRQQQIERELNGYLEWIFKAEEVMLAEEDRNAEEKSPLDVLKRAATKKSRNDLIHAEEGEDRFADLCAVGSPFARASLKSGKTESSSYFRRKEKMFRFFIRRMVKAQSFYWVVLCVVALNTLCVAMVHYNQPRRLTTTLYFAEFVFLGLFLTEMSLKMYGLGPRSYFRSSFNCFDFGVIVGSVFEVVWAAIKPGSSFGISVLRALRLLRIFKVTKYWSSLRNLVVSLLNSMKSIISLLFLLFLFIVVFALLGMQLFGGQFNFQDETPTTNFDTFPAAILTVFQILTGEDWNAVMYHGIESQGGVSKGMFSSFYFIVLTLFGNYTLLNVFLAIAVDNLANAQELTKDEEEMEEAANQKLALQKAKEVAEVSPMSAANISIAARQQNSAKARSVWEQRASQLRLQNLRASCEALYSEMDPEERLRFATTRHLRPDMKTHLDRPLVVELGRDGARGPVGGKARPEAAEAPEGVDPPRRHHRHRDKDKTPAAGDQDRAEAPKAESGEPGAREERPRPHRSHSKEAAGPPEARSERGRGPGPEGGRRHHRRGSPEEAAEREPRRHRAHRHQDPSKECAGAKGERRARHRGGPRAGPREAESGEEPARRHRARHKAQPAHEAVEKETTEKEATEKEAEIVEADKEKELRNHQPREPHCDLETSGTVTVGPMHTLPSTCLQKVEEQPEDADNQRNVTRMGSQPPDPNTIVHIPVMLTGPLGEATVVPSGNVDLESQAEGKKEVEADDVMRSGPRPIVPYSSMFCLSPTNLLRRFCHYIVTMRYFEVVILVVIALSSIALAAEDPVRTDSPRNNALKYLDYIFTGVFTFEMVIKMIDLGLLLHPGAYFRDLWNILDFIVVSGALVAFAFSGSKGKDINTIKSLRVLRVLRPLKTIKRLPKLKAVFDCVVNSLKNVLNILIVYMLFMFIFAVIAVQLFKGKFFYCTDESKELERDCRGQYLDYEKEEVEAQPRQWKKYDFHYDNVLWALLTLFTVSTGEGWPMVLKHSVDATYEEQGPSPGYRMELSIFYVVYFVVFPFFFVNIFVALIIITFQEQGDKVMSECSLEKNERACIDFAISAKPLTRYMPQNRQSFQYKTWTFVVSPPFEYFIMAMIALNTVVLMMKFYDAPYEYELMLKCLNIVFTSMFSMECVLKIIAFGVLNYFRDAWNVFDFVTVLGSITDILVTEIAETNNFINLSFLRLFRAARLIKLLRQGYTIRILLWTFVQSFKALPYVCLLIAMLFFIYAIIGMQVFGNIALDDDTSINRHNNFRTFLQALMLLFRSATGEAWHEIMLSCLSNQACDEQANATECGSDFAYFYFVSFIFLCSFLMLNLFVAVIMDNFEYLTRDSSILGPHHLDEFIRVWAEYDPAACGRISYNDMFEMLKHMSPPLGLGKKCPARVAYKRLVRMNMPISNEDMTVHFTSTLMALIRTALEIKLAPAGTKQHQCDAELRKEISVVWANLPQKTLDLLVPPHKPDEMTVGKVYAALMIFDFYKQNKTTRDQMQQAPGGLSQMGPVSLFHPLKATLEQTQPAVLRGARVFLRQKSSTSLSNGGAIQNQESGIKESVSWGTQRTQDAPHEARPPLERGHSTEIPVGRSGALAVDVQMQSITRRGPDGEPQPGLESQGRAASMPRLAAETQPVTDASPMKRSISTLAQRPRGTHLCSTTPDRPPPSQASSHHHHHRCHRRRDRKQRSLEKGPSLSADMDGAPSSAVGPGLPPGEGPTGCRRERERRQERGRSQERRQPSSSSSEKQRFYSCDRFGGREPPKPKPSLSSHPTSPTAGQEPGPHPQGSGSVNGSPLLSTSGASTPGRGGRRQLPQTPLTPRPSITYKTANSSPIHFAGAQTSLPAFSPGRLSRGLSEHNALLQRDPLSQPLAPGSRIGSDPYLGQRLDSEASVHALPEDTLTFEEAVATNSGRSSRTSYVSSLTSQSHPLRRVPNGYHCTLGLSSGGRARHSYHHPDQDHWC
In short: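 Cav2.2 current block was measured at a depolarized (−40 mV) or hyperpolarized (−90 mV) potential. At −40 mV, n = 2, 3, 4 and 1 at 0.3, 1, 3 and 10 μM. At −90 mV, n = 4 and 6 at 3 and 10 μM. Values are mean ± SEM.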

Liver microsomes [18] = assay: Drug metabolism in rat liver microsomes assessed as assessed as 3-trifluoromethylbenzenesulfonamide level level; format: ADME, Microsome
Mus musculus [19] = assay: Antinociceptive activity in Cav2.2 expressing wild type mouse assessed as reversal of complete Freund's adjuvant-induced pain at 30 mg/kg, po after 2 hrs; format: functional
Cav1.2 = Cav1.2 (Homo sapiens, UniProt Q13936); assay: Inhibition of Cav1.2 assessed as inhibition of calcium flux at 3 uM by cell based FLIPR assay
In short: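 Cav1.2 counterscreen using a related calcium-influx FLIPR assay, run as % inhibition at single concentrations or as a titration.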

Canis familiaris [20] = assay: Cardiotoxicity in vagotomized dog assessed as PR interval at 1 to 10 mg/kg, iv up to 90 mins; format: toxicity, organism-based, Canis lupus familiaris; parameters: dose 1-10 mg/kg, route intravenous; details: in vivo, 1.5 h; in short: as §2
Liver microsomes [21] = assay: Drug metabolism in human liver microsomes assessed as assessed as 3-trifluoromethylbenzenesulfonamide level level; format: ADME, Microsome
Mus musculus [22] = assay: Antinociceptive activity in Cav2.2 expressing wild type mouse SNL neuropathic pain model assessed as reversal of mechanical allodynia at 30 mg/kg, po after 2 hrs; format: functional
In short: (§5)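 Cav2.2+/+ and Cav2.2−/− mice underwent spinal nerve ligation, then got a single 30 mg/kg oral dose. Mechanical allodynia was scored 2 h postdose.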

Mus musculus [23] = assay: Antinociceptive activity in Cav2.2 deficient mouse SNL neuropathic pain model assessed as reversal of mechanical allodynia at 30 mg/kg, po after 2 hrs; format: functional; in short: as §5
[24] = Plasma concentration in rat SNL neuropathic pain model at 10 mg/kg, po after 3 hrs; format: ADME, organism-based; parameters: dose 10 mg/kg, route oral
In short: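 Rats with spinal nerve ligation; separate SNL-treated rats given single oral 10 mg/kg dose; plasma exposure measured 3 h postdose.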

With `CS(=O)(=O)c1ccc(F)cc1C(=O)N1CCC(N(C2CC2)S(=O)(=O)c2cccc(C(F)(F)F)c2)CC1` the Activity (Rattus norvegicus [1]) was 57%, the Activity (Rattus norvegicus [2]) was 65% and the EC50 [3] was 0.43 µM. The Activity (Canis familiaris [4]) was “Non-toxic”, the IC50 (Cytochrome P450 3A4) was 5.1 µM and the concentration at 3 h [5] was 1.6 µM. For the same compound, the concentration at 3 h [6] was 11.9 µM, the inhibition at 1 µM (hERG) was 1.6% and the Activity (Rattus norvegicus [7]) was “Non-toxic”. The half-life [8] was 1.3 h, the concentration at 3 h [9] was 9.5 µM and the concentration at 8 h [10] was 0.31 µM. The Activity (Rattus norvegicus [11]) was 45%, the Activity (Rattus norvegicus [12]) was “Dose-dependent effect” and the concentration at 1.5 h [13] was 20.4 µM. It also gave a fraction unbound [14] of 0.014, a concentration at 1 h [15] of 5.79 µM and an Activity (Rattus norvegicus [16]) of 66%. The inhibition [17] was 43%, the Drug metabolism (Liver microsomes [18]) was “Active” and the Activity (Mus musculus [19]) was 35%. The inhibition at 3 µM (Cav1.2) was 34%, the Activity (Canis familiaris [20]) was “Non-toxic” and the Drug metabolism (Liver microsomes [21]) was “Active”. For the same compound, the Activity (Mus musculus [22]) was 38%, the Activity (Mus musculus [23]) was 9% and the concentration at 3 h [24] was 1.26 µM.
